Reference: the EternaBench riboswitch data

Test system: MS2 coat protein
Assay: apparent Kd, MS2 coat protein; higher = weaker binding; RNA-MaP array; FMN 200 µM where present
Summary of the method: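 Stalled E. coli RNA polymerase transcribed each design on Illumina sequencing-chip clusters. The clusters were titrated with SNAP-549-labelled MS2 coat protein, starting at 0.7 or 1.5 nM and doubling up to 3 µM, first without ligand and then with constant ligand, in 100 mM Tris-HCl pH 7.5, 80 mM KCl, 4 mM MgCl2, BSA, DTT, yeast tRNA and Tween-20. Green signal was normalised to red-channel RNA signal and to the control-cluster median Fmax. The apparent Kd is the median of filtered binding-curve fits made for each cluster.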

[1] = designed as: ON switch for flavin mononucleotide, no ligand
[2] = ligand present: flavin mononucleotide, designed as: ON switch for flavin mononucleotide
[3] = designed as: OFF switch for flavin mononucleotide, no ligand
[4] = ligand present: flavin mononucleotide, designed as: OFF switch for flavin mononucleotide

Sequence | apparent Kd [1] [nM] | apparent Kd [2] [nM] | apparent Kd [3] [nM] | apparent Kd [4] [nM]
ACAUGGAAUACAGGAUAUGUAAGUUUUAAGUAGAUUGGUUAUUACUUUACUACAGAAGGGUAAUACAUGAGGAUCACCCAUGUA | 16.9 | 12.2 | – | –
ACAUGUACAGGAUAUACAUGGAUGAUACACGUAUUUCCACUACAUGAGGAUCACCCAUGUAGAAGGGUACAUGA | – | – | 39.7 | 18.4
ACAUUAGUACCACAUGUAUUACAUGAGGAUCACCCAUGUAACUAGGAUAUGUAUUAGAAUUUACAACAGAAGGAGUUAAUAUGU | – | – | 9.8 | 11.9
ACAUUGAUUGUGAGGAUAUCGAUGUGAUGGUAUGUCGAGAAGGCACAUGAGGAUCACCCAUGUGGGUGUGGGCA | – | – | 259 | 292
ACCAAUGCAGGAUAUACAUGAGGAUCACCCAUGUAUAACCUACAUAGAUGAUUAUCAUGUAGAAGGGCAUUGGA | – | – | 11.7 | 8.43
ACCCUGUCAGGAUAUCCUGCUGUGCGGCCUCUGUAUUCAAGGGAGAAGGGACAUGAGGAUCACCCAUGUAUGAG | – | – | 40.6 | 47.5
ACCUAGUCAGGAUAUGUACGGACCGGAAGCGGAUCGGAGGAGCAGAAGGGACAUGAGGAUCACCCAUGUUUGUU | – | – | 25.3 | 28
ACCUUACAUGAGGAUCACCCAUGUUAGGAUAUCUCGCCUGCACAAACACAGCGCAGGCAGAGAAGGGACGCGGG | – | – | 28.2 | 35
ACGAGCAAGAUUAUUAUGAAUAAACAUGAGGAUCACCCAUGUAAGGAUAUGCAGUGGAAUACACUGCAGAAGGUACAUAGCUCG | – | – | 11.3 | 44.2
ACGCAGAGAGGAUAUACAUGAGGAUCACCCAUGUAUAAACGCACUAACUCUCCUCACUGUAGAAGGCUCAUGCA | – | – | 11.7 | 20.4
ACGCGAUGGGAGAAGGUACUUUAAGAAUUUUACACAUGAGGAUCACCCAUGUAAGGAUAUCCCAUCGUUAAAUAUUAUACAGCA | – | – | 6.56 | 5.77
ACGGAACAUGAGGAUCACCCAUGUAUCUGAGAUAUGGUCUCACAGGAUAUUCAGAGUUGCCAAUCGGAGAAGGGUGACACCAGA | 78.5 | 43.5 | – | –
ACGGACCUAGGAUAUACAUGAGGAUCACCCAUGUGCCCGCAUGGUCCGGGUCCUGAGAGUAGAAGGAGGAGCGA | – | – | 50.9 | 43.2
ACGGCCUUACAUGAGGAUCACCCAUGUGAGUAUGGAGUUACACAGGAUAUCCGCGUGGCAGGCAAGGAGAAGGGUGUAUUAGGA | 70 | 21.9 | – | –
ACGGUGGUCACAGGAUAUCCGGCCCGCGUGGCCGGAGAAGGGUGACUCAGAACCACAUGAGGAUCACCCAUGUGCCUUGCCGUA | 102 | 35.5 | – | –
ACGUCUUAGUAGAAGGGACUUCGGCUGGUAAGCAUCAUCUCCUUCUCACAUGAGGAUCACCCAUGUCAGGAUAUACUAAGAGUC | – | – | 7.24 | 7.35
ACGUGACGGUGCGCGAGUGGACGGAGAAGGCAGACAUGAGGAUCACCCAUGUGAGCCUGCUAUUCUGAGGAUAUCCGUCCGCUC | – | – | 38.8 | 257
ACGUGUAAUACAGGAUAUGUUAUGGAUUAAUCAACCAGUUAUUACGUUUCGACAGAAGGGUAUACAUGAGGAUCACCCAUGUUA | – | – | 22.3 | 17.9
ACGUUAAUUCGAGGAUAUCGGUGAUUUAUAUUACGAGAAGGCGAUAAUUGUGAUAAACUUAUAGACAUGAGGAUCACCCAUGUA | 42.7 | 38.8 | – | –
ACUAAGGAGGUAGGAUAUUGUGUGGUGGCCGGGCUCCCACGGCGAGCGGCACAAGAAGGAUCCCUACAUGAGGAUCACCCAUGU | 24 | 16.4 | – | –
ACUAGAUGAGGAUAUGCAUAUUUUCGUGUUCUUCUAGGUUAACAUGAGGAUCACCCAUGUAGAAGGCGUCUAUC | – | – | 22.2 | 39.7
ACUAGAUGAGGAUAUGCAUGUUUUCAUGUUCUUCUAGAUUAACAUGAGGAUCACCCAUGUAGAAGGCGUCUUUA | – | – | 19.5 | 34.8
ACUAGGCGAGGAUAUACAUGCUUAACGCAGGAAAAGCUGCGACAUGAGGAUCACCCAUGUAGAAGGCGCAAAUA | – | – | 15.7 | 115
ACUGCAUAGGCAGGAUAUGCAAAAGCAGAUGCAAAGCAUUUGAAUAACACAUGAGGAUCACCCAUGUAGAAGGGCCUGUGCAGU | – | – | 20.1 | 20.2
ACUGUUGAGUAGAAGGUACGAUAUUAGUUAUAGUAAGGAUAUACUAACAUGAGGAUCACCCAUGUAUAAAUGGAUAAAUAUUCU | 9.91 | 11.5 | – | –
ACUUACUGAGGAUAUACAUAGAUUUACAUGAGGAUCACCCAUGUUCCUCUAUGUAUAUAUGUAGAAGGCAGAAGUU | – | – | 26.3 | 97.8
ACUUGCUUGCAGAAGGGUGACAUGAGGAUCACCCAUGUAGCGGGCUGGCGUAAAGUCAGCGCGCCACAGGAUAUGCAGGCCUCG | 61.2 | 47.6 | – | –
ACUUGUAAGCAGAAGGCAGUCAUUAUAUUCAUCAUGUAGACAUGAGGAUCACCCAUGUAGAGUACUGAGGAUAUGCAUCGAUAG | – | – | 6.41 | 8.85
